Drawing on ChEMBL document CHEMBL1154352, “Toll-like receptor 7 selective synthetic oligoribonucleotide agonists: synthesis and structure-activity relationship studies” (J Med Chem, 2009), this text covers Activity and fold change (FC) for two compounds.

The source made the active and inactive calls. The rule behind the calls is not given here.

Assay [1] relates to Splenocyte. The assay is described as follows: Immunomodulatory activity in C57BL/6 mouse splenocytes bearing TLR7 receptor assessed as IL6 release at 100 ug/ml after 24 hrs by ELISA. The format is functional, cell-based. The gist of the method:
(§1)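 C57BL/6 splenocytes in RPMI 1640 with 10% FBS, penicillin/streptomycin, 2 mM L-glutamine, plated at 5 × 10^6 cells/mL; compounds in PBS added, 37 °C for 24 h. Supernatant IL-12 and IL-6 by ELISA; representative of three independent experiments.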
For orientation: An ELISA detects its analyte on a solid surface through an enzyme-linked reagent.

Assay [2] has as its target T1, Toll-like receptor 7 (Homo sapiens) (UniProt Q9NYK1).
T1 sequence (whole entry): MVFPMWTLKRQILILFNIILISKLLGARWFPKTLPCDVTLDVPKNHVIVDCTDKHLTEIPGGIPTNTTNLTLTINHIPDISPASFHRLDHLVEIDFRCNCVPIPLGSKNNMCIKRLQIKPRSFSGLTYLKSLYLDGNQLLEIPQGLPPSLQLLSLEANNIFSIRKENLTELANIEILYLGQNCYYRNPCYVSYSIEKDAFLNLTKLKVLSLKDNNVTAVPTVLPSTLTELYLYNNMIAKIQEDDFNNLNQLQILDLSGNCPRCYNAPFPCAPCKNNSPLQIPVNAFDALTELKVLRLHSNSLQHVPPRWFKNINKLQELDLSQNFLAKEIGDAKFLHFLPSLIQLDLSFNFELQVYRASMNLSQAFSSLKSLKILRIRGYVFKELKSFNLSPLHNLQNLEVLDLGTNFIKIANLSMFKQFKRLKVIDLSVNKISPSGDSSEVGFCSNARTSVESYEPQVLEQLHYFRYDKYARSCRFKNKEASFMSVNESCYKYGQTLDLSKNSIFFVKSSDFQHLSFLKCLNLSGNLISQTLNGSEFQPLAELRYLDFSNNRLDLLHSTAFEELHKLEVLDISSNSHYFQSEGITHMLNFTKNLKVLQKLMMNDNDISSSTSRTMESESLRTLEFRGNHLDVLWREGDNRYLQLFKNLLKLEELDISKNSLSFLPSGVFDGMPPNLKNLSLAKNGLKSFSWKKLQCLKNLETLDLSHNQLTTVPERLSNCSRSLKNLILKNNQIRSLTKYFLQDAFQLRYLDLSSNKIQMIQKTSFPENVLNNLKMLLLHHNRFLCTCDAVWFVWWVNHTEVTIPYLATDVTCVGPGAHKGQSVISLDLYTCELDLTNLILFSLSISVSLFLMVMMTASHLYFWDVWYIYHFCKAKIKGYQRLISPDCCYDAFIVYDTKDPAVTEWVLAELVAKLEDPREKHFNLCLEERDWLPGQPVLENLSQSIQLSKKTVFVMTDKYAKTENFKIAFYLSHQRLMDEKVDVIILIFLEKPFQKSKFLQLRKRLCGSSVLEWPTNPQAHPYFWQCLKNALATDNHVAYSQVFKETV
The assay is described as follows: Activation of human TLR7 expressed in HEK293XL assessed as fold induction of NF-kappaB activity at 50 ug/ml after 18 hrs by reporter gene assay relative to control. The gist of the method:
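HEK293 cells stably expressing human TLR7 or TLR8, transiently transfected with SEAP reporter plasmid; medium replaced, SIMRA compounds added, 18 h incubation. Supernatant SEAP measured by QuantiBlue; expressed as fold increase in NF-κB activity over PBS control. Tabulated data at 50 μg/mL, representative of three independent experiments.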
Background: Reporter assays use an easily measured gene product as a stand-in for the process of interest.

In assay [3] the test system is Splenocyte. The assay is described as follows: Immunomodulatory activity in C57BL/6 mouse splenocytes bearing TLR7 receptor assessed as IL12 release at 100 ug/ml after 24 hrs by ELISA. The format is functional, cell-based. The gist of the method:
as §1

For assay [4], the target named is T2, Toll-like receptor 9 (Mus musculus) (UniProt Q9EQU3).
T2 sequence (whole entry): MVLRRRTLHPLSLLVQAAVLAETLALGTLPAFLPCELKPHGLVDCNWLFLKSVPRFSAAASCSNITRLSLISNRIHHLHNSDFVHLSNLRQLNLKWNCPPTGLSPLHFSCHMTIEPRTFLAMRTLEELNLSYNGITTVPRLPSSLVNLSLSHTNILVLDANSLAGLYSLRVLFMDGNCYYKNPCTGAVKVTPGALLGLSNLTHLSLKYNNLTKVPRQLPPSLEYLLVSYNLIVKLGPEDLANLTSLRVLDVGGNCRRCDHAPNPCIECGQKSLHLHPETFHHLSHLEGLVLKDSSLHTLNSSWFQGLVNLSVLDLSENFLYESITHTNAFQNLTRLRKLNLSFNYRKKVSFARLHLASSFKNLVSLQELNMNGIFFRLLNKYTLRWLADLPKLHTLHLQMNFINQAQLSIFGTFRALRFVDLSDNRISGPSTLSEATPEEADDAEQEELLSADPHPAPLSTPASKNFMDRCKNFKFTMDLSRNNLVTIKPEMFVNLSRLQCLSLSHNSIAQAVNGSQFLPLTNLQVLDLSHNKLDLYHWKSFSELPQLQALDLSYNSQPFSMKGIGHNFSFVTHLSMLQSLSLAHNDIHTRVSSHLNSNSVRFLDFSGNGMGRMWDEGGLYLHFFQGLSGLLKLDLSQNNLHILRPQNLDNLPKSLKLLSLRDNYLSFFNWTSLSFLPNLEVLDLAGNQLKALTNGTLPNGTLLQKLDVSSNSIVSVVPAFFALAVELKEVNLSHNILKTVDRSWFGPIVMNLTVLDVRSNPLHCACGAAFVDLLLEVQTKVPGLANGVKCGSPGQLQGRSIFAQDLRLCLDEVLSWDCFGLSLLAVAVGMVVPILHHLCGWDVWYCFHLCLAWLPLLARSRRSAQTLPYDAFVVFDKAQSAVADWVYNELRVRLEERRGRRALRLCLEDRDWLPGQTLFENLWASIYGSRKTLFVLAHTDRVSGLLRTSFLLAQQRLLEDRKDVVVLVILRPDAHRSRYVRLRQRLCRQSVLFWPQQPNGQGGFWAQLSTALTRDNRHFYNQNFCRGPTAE
Put plainly: Activation of mouse TLR9 expressed in HEK293 assessed as induction of NF-kappaB activity reporter gene assay. The format is cell-based.

For `Nc1ccn([C@@H]2O[C@H](COP(=O)(S)O[C@H]3[C@@H](O)[C@H](n4ccc(N)nc4=O)O[C@@H]3COP(=O)(S)O[C@H]3[C@@H](O)[C@H](n4cnc5c(N)ncnc54)O[C@@H]3COP(=O)(S)O[C@H]3[C@@H](O)[C@H](n4ccc5c(=O)[nH]c(N)nc54)O[C@@H]3COP(=O)(S)O[C@H]3[C@@H](O)[C@H](n4ccc(=O)[nH]c4=O)O[C@@H]3COP(=O)(S)O[C@H]3[C@@H](O)[C@H](n4ccc(=O)[nH]c4=O)O[C@@H]3COP(=O)(S)O[C@H]3[C@@H](O)[C@H](n4ccc(N)nc4=O)O[C@@H]3COP(=O)(S)O[C@H]3[C@@H](O)[C@H](n4cnc5c(N)ncnc54)O[C@@H]3CO)[C@@H](OP(=O)(S)OC[C@H]3O[C@@H](n4ccc(=O)[nH]c4=O)[C@H](O)[C@@H]3OP(=O)(S)OC[C@H]3O[C@@H](n4ccc5c(=O)[nH]c(N)nc54)[C@H](O)[C@@H]3OP(=O)(S)OC[C@H]3O[C@@H](n4ccc(=O)[nH]c4=O)[C@H](O)[C@@H]3OP(=O)(S)OCC(O)COP(=O)(S)O[C@H]3[C@@H](O)[C@H](n4ccc(=O)[nH]c4=O)O[C@@H]3COP(=O)(S)O[C@H]3[C@@H](O)[C@H](n4ccc5c(=O)[nH]c(N)nc54)O[C@@H]3COP(=O)(S)O[C@H]3[C@@H](O)[C@H](n4ccc(=O)[nH]c4=O)O[C@@H]3COP(=O)(S)O[C@H]3[C@@H](O)[C@H](n4ccc(N)nc4=O)O[C@@H]3COP(=O)(S)O[C@H]3[C@@H](O)[C@H](n4ccc(N)nc4=O)O[C@@H]3COP(=O)(S)O[C@H]3[C@@H](O)[C@H](n4cnc5c(N)ncnc54)O[C@@H]3COP(=O)(S)O[C@H]3[C@@H](O)[C@H](n4ccc5c(=O)[nH]c(N)nc54)O[C@@H]3COP(=O)(S)O[C@H]3[C@@H](O)[C@H](n4ccc(=O)[nH]c4=O)O[C@@H]3COP(=O)(S)O[C@H]3[C@@H](O)[C@H](n4ccc(=O)[nH]c4=O)O[C@@H]3COP(=O)(S)O[C@H]3[C@@H](O)[C@H](n4ccc(N)nc4=O)O[C@@H]3COP(=O)(S)O[C@H]3[C@@H](O)[C@H](n4cnc5c(N)ncnc54)O[C@@H]3CO)[C@H]2O)c(=O)n1` (stereo partly drawn), the result in assay [1] and in assay [3] was Active. Also, in assay [2], the fold change (FC) worked out at 6.1. The outcome in assay [4] was inactive.

Take `Nc1ccn([C@@H]2O[C@H](COP(=O)(S)O[C@H]3[C@@H](O)[C@H](n4ccc5c(=O)[nH]c(N)nc54)O[C@@H]3COP(=O)(S)O[C@H]3[C@@H](O)[C@H](n4cnc5c(N)ncnc54)O[C@@H]3COP(=O)(S)O[C@H]3[C@@H](O)[C@H](n4cnc5c(N)ncnc54)O[C@@H]3COP(=O)(S)O[C@H]3[C@@H](O)[C@H](n4ccc5c(=O)[nH]c(N)nc54)O[C@@H]3COP(=O)(S)O[C@H]3[C@@H](O)[C@H](n4ccc(=O)[nH]c4=O)O[C@@H]3COP(=O)(S)O[C@H]3[C@@H](O)[C@H](n4ccc(=O)[nH]c4=O)O[C@@H]3COP(=O)(S)O[C@H]3[C@@H](O)[C@H](n4cnc5c(N)ncnc54)O[C@@H]3COP(=O)(S)O[C@H]3[C@@H](O)[C@H](n4cnc5c(N)ncnc54)O[C@@H]3CO)[C@@H](OP(=O)(S)OC[C@H]3O[C@@H](n4ccc(=O)[nH]c4=O)[C@H](O)[C@@H]3OP(=O)(S)OC[C@H]3O[C@@H](n4ccc5c(=O)[nH]c(N)nc54)[C@H](O)[C@@H]3OP(=O)(S)OCC(O)COP(=O)(S)O[C@H]3[C@@H](O)[C@H](n4ccc5c(=O)[nH]c(N)nc54)O[C@@H]3COP(=O)(S)O[C@H]3[C@@H](O)[C@H](n4ccc(=O)[nH]c4=O)O[C@@H]3COP(=O)(S)O[C@H]3[C@@H](O)[C@H](n4ccc(N)nc4=O)O[C@@H]3COP(=O)(S)O[C@H]3[C@@H](O)[C@H](n4ccc5c(=O)[nH]c(N)nc54)O[C@@H]3COP(=O)(S)O[C@H]3[C@@H](O)[C@H](n4cnc5c(N)ncnc54)O[C@@H]3COP(=O)(S)O[C@H]3[C@@H](O)[C@H](n4cnc5c(N)ncnc54)O[C@@H]3COP(=O)(S)O[C@H]3[C@@H](O)[C@H](n4ccc5c(=O)[nH]c(N)nc54)O[C@@H]3COP(=O)(S)O[C@H]3[C@@H](O)[C@H](n4ccc(=O)[nH]c4=O)O[C@@H]3COP(=O)(S)O[C@H]3[C@@H](O)[C@H](n4ccc(=O)[nH]c4=O)O[C@@H]3COP(=O)(S)O[C@H]3[C@@H](O)[C@H](n4cnc5c(N)ncnc54)O[C@@H]3COP(=O)(S)O[C@H]3[C@@H](O)[C@H](n4cnc5c(N)ncnc54)O[C@@H]3CO)[C@H]2O)c(=O)n1` (stereo partly drawn): the result in assay [1] and in assay [3] was Active. Further, in assay [2], the fold change (FC) amounted to 13.7. Besides, the result in assay [4] was inactive.
